Measurements reported in ChEMBL document CHEMBL1130215, “7-alkylidenecephalosporin esters as inhibitors of human leukocyte elastase” (J Med Chem, 1997).

Each molecule was assayed against T1, Neutrophil elastase (Homo sapiens, UniProt P08246) (assay: Inhibition of human leukocyte elastase).
T1 sequence (P08246 whole entry): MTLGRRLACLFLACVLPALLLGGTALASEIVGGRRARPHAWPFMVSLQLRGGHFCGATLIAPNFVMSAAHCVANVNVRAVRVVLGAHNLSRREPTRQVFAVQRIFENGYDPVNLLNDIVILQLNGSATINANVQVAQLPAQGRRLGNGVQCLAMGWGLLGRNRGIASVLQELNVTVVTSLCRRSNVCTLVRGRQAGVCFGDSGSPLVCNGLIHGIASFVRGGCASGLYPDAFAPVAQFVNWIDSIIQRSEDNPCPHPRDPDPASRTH
Summary of the method: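 Enzyme preincubated 4 min with inhibitor (DMSO stock, 1 mg/mL, diluted in DMSO when needed) in 0.1 M Tris-NaCl buffer pH 7.5 with NaN3. Aliquot then added to N-(methoxysuccinyl)-Ala-Ala-Pro-Val 4-nitroanilide substrate in buffer. Residual hydrolysis rate read at 410 nm for 2 min at 1 s intervals; IC50 taken from varied inhibitor volumes.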
`[2H]C(=C=C1C(=O)N2C(C(=O)OC(c3ccccc3)c3ccccc3)=C(COC(C)=O)CS(=O)(=O)C12)C(C)(C)C` (stereo not drawn) showed an IC50 of 13.5 µM.
Molecule `CC(=O)OCC1=C(C(=O)OC(c2ccccc2)c2ccccc2)N2C(=O)/C(=C/C=O)C2SC1` (stereo not drawn) has an IC50 of 13.9 µM.
With `CO[C@H]1C(=O)N2C(C(=O)OC(c3ccccc3)c3ccccc3)=C(COC(C)=O)CS(=O)(=O)C12` (stereo partly drawn) the IC50 was 0.28 µM.
With `CC(=O)OCC1=C(C(=O)OC(c2ccccc2)c2ccccc2)N2C(=O)/C(=C/c3ccccn3)C2S(=O)(=O)C1` (stereo not drawn) the IC50 was > 10 µM.
`CC(=O)/C=C1/C(=O)N2C(C(=O)OC(c3ccccc3)c3ccccc3)=C(COC(C)=O)CSC12` (stereo not drawn) showed an IC50 of 4.27 µM.
With `CC(=O)OCC1=C(C(=O)OC(c2ccccc2)c2ccccc2)N2C(=O)C(=C=CC(C)(C)C)C2SC1` (stereo not drawn) the IC50 was > 10 µM.
`C=C=C1C(=O)N2C(C(=O)OC(c3ccccc3)c3ccccc3)=C(COC(C)=O)CS(=O)(=O)C12` (stereo not drawn) gave an IC50 of 6.1 µM.
Work on `CC(=O)OCC1=C(C(=O)OC(c2ccccc2)c2ccccc2)N2C(=O)[C@H](Cl)C2SC1` (stereo partly drawn) yielded an IC50 of 6 µM.
For `CC(=O)OCC1=C(C(=O)OC(c2ccccc2)c2ccccc2)N2C(=O)[C@@H](N)C2SC1` (stereo partly drawn), the IC50 was > 10 µM.
With `COC(=O)/C=C1/C(=O)N2C(C(=O)OC(c3ccccc3)c3ccccc3)=C(COC(C)=O)CS(=O)(=O)C12` (stereo not drawn) the IC50 was 8.9 µM.
With `CC(=O)OCC1=C(C(=O)OC(c2ccccc2)c2ccccc2)N2C(=O)/C(=C/c3ccccn3)C2SC1` (stereo not drawn) the IC50 was > 10 µM.
Work on `CC(=O)OCC1=C(C(=O)OC(c2ccccc2)c2ccccc2)N2C(=O)C(=C(Cl)Cl)C2S(=O)(=O)C1` (stereo not drawn) yielded an IC50 of 2.56 µM.
For `CC(=O)OCC1=C(C(=O)OC(c2ccccc2)c2ccccc2)N2C(=O)/C(=C/C#N)C2SC1` (stereo not drawn), the IC50 was > 10 µM.
With `CC(=O)OCC1=C(C(=O)OC(c2ccccc2)c2ccccc2)N2C(=O)C(=C(Cl)Cl)C2SC1` (stereo not drawn) the IC50 was 6.41 µM.
`CC(=O)OCC1=C(C(=O)OC(c2ccccc2)c2ccccc2)N2C(=O)/C(=C/C#N)C2S(=O)(=O)C1` (stereo not drawn) was tested, and the IC50 was 0.49 µM.
With `CON(C)C(=O)/C=C1/C(=O)N2C(C(=O)OC(c3ccccc3)c3ccccc3)=C(COC(C)=O)CS(=O)(=O)C12` (stereo not drawn) the IC50 was > 10 µM.
`CC(=O)OCC1=C(C(=O)OC(c2ccccc2)c2ccccc2)N2C(=O)/C(=C/CO)C2SC1` (stereo not drawn) was tested, and the IC50 was > 10 µM.
In the case of `CO[C@H]1C(=O)N2C(C(=O)OC(c3ccccc3)c3ccccc3)=C(COC(C)=O)CSC12` (stereo partly drawn), the IC50 is reported as 5.35 µM.
With `CC(=O)OCC1=C(C(=O)OC(c2ccccc2)c2ccccc2)N2C(=O)CC2SC1` (stereo not drawn) the IC50 was > 10 µM.
Work on `CC(=O)OCC1=C(C(=O)OC(c2ccccc2)c2ccccc2)N2C(=O)/C(=C/c3ccccc3)C2S(=O)(=O)C1` (stereo not drawn) yielded an IC50 of 8.9 µM.
`CC(=O)OCC1=C(C(=O)OC(c2ccccc2)c2ccccc2)N2C(=O)C(Br)(Br)C2SC1` (stereo not drawn) was tested, and the IC50 was 1.39 µM.
`CC(=O)OCC1=C(C(=O)OC(c2ccccc2)c2ccccc2)N2C(=O)[C@H](I)C2SC1` (stereo partly drawn) gave an IC50 of 1.18 µM.
`CC(=O)OCC1=C(C(=O)OC(c2ccccc2)c2ccccc2)N2C(=O)/C(=C\Br)C2SC1` (stereo not drawn) gave an IC50 of 0.39 µM.
`CC(=O)OCC1=C(C(=O)OC(c2ccccc2)c2ccccc2)N2C(=O)/C(=C/C(=O)OC(C)(C)C)C2S(=O)(=O)C1` (stereo not drawn) showed an IC50 of 7.1 µM.
`C=C=C1C(=O)N2C(C(=O)OC(c3ccccc3)c3ccccc3)=C(COC(C)=O)CSC12` (stereo not drawn) showed an IC50 of 9 µM.
`COC(=O)/C(Br)=C1/C(=O)N2C(C(=O)OC(c3ccccc3)c3ccccc3)=C(COC(C)=O)CSC12` (stereo not drawn) was tested, and the IC50 was 0.21 µM.
`CC(=O)OCC1=C(C(=O)OC(c2ccccc2)c2ccccc2)N2C(=O)/C(=C/C(=O)OC(C)(C)C)C2SC1` (stereo not drawn) was tested, and the IC50 was > 10 µM.
With `CC(=O)OCC1=C(C(=O)OC(c2ccccc2)c2ccccc2)N2C(=O)/C(=C/c3ccccc3)C2SC1` (stereo not drawn) the IC50 was > 10 µM.
In the case of `CC(=O)OCC1=C(C(=O)OC(c2ccccc2)c2ccccc2)N2C(=O)C(=C=CBr)C2SC1` (stereo not drawn), the IC50 is reported as 5.4 µM.
Molecule `COC(=O)/C=C1/C(=O)N2C(C(=O)OC(c3ccccc3)c3ccccc3)=C(COC(C)=O)CSC12` (stereo not drawn) has an IC50 of 2.6 µM.
`CC(=O)OCC1=C(C(=O)OC(c2ccccc2)c2ccccc2)N2C(=O)C(=C(Br)Br)C2SC1` (stereo not drawn) showed an IC50 of 0.26 µM.
In the case of `CC(=O)OCC1=C(C(=O)OC(c2ccccc2)c2ccccc2)N2C(=O)C(=O)C2SC1` (stereo not drawn), the IC50 is reported as > 10 µM.
Molecule `CC(=O)OCC1=C(C(=O)OC(c2ccccc2)c2ccccc2)N2C(=O)/C(=C\Br)C2S(=O)(=O)C1` (stereo not drawn) has an IC50 of 3.36 µM.
`CC(=O)/C=C1/C(=O)N2C(C(=O)OC(c3ccccc3)c3ccccc3)=C(COC(C)=O)CS(=O)(=O)C12` (stereo not drawn) was tested, and the IC50 was > 10 µM.
`CC(=O)OCC1=C(C(=O)OC(c2ccccc2)c2ccccc2)N2C(=O)/C(=C\c3ccccc3)C2S(=O)(=O)C1` (stereo not drawn) was tested, and the IC50 was 6 µM.
For `CC(=O)OCC1=C(C(=O)OC(c2ccccc2)c2ccccc2)N2C(=O)C(=C(Br)Br)C2S(=O)(=O)C1` (stereo not drawn), the IC50 was 2.07 µM.
For `CC(=O)OCC1=C(C(=O)OC(c2ccccc2)c2ccccc2)N2C(=O)/C(=C\c3ccccc3)C2SC1` (stereo not drawn), the IC50 was > 10 µM.
Molecule `CC(=O)OCC1=C(C(=O)OC(c2ccccc2)c2ccccc2)N2C(=O)C(=C=CC(C)(C)C)C2S(=O)(=O)C1` (stereo not drawn) has an IC50 of 10.5 µM.
